# The source made the active and inactive calls.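 Rule for the calls: active = IC50 of 80 µM or lower; inactive = the rest.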
# Biological target: glucose-6-phosphate dehydrogenase-6-phosphogluconolactonase (PfGluPho) [Plasmodium falciparum 3D7]
# Test: inhibition of P. falciparum G6PD rate – biochemical, kinetic direct NADPH detection, set 3, orthogonal assay for PfG6PD antimalarial inhibitor project, SAR follow-up (AID 602425)
# Details: recombinant PfG6PDH, direct NADPH fluorescence kinetic
# Procedure, shortened: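 Timing: reads at 5-min intervals; Test system: PfG6PDH, the glucose-6-phosphate dehydrogenase of Plasmodium falciparum; Buffer or medium: Tris-HCl pH 7.5 buffer with MgCl2, Tween 20, BSA; Signal: NADPH fluorescence, 340 nm excitation, 450 nm emission; Reagent: G6P 20 µM and NADP 3 µM final; Dosing: test compounds in dose-response series.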
row,Compound,IC50
1,CCN1CCC[C@@H]1CNC(=O)c1ccc2c(c1)NC(=O)c1cc(F)ccc1S2,49.1 µM
2,CCN1CCC(NC(=O)c2ccc3c(c2)NC(=O)c2ccccc2S3)C1 (configuration not stated),> 80 µM (inactive)
3,CCCN1CCCCC1CNC(=O)c1ccc2c(c1)NC(=O)c1ccccc1S2 (configuration not stated),62.6 µM
4,CN1CCC(NC(=O)c2ccc3c(c2)NC(=O)c2ccccc2S3)C1 (configuration not stated),> 80 µM (inactive)
5,CCCN1CCC(NC(=O)c2ccc3c(c2)NC(=O)c2ccccc2S3)C1 (configuration not stated),> 80 µM (inactive)
6,CN1CCCCC1CNC(=O)c1ccc2c(c1)NC(=O)c1ccccc1S2 (configuration not stated),71.4 µM
7,CCN1CCC[C@@H]1CNC(=O)c1ccc2c(c1)NC(=O)c1ccccc1N2,> 80 µM (inactive)
8,CCN1CCCCC1CNC(=O)c1ccc2c(c1)NC(=O)c1ccccc1S2 (configuration not stated),> 80 µM (inactive)

# The remaining compounds from weak to strong by IC50, led by results:
row,IC50,Compound
1,42.2 µM,CCCCCCN1CCCC1CNC(=O)c1ccc2c(c1)NC(=O)c1ccccc1S2 (configuration not stated)
2,41.4 µM,O=C(NCC1CCCCN1)c1ccc2c(c1)NC(=O)c1ccccc1S2 (configuration not stated)
3,40.3 µM,O=C(NC[C@H]1CCCN1)c1ccc2c(c1)NC(=O)c1ccccc1S2
4,24.4 µM,CCN1CCC[C@@H]1CNC(=O)c1ccc2c(c1)NC(=O)c1cc(C)ccc1S2
5,23.3 µM,CN1CCCC1CNC(=O)c1ccc2c(c1)NC(=O)c1ccccc1S2 (configuration not stated)
6,18.5 µM,CCCCN1CCCC1CNC(=O)c1ccc2c(c1)NC(=O)c1ccccc1S2 (configuration not stated)
7,11.4 µM,CCCN1CCC[C@@H]1CNC(=O)c1ccc2c(c1)NC(=O)c1ccccc1S2
8,4.34 µM,CCN1CCC[C@@H]1CNC(=O)c1ccc2c(c1)NC(=O)c1ccc(F)cc1S2
9,0.212 µM,CCN1CCC[C@@H]1CNC(=O)c1ccc2c(c1)NC(=O)c1cccc(C)c1S2

# Reference: PubChem BioAssay AID602425 (Sanford-Burnham Center for Chemical Genomics, 2012)
